Measured values as given in ChEMBL document CHEMBL3286358, “Biological evaluation of tanshindiols as EZH2 histone methyltransferase inhibitors” (Bioorg Med Chem Lett, 2014).
pIC50, pKi: −log10 of the molar value. Blank lines part the entries; values can stand above or below the molecule they belong to. Calls of active or inactive are those of the source. The calls are words filed in the database; no cut-off is given here.

Assays:
[1] = molecular target: EZH2/SUZ12/EED complex (Homo sapiens) (UniProt Q15910+O75530+Q15022); assay: (§1) Inhibition of EZH2 histone methyltransferase activity in EZH2/SUZ12/EED protein complex (unknown origin) using histone H3 peptide/S-adenosylmethionine as substrate after 2 hrs by TR-FRET assay
EZH2/SUZ12/EED complex (Homo sapiens), sequence (O75530 2-441 partner limits assumed): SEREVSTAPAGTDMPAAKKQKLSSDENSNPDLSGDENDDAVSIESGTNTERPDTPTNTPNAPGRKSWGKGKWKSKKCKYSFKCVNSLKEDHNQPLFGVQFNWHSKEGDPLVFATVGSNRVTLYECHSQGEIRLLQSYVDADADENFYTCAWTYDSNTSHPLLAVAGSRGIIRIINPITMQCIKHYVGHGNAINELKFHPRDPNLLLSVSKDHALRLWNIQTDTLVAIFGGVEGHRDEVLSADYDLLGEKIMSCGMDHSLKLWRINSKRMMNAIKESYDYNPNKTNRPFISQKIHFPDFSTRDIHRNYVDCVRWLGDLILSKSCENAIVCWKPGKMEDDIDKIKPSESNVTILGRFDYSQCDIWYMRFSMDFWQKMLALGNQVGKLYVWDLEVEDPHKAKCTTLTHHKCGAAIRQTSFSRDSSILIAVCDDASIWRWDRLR
EZH2/SUZ12/EED complex (Homo sapiens), sequence (Q15022 whole entry partner): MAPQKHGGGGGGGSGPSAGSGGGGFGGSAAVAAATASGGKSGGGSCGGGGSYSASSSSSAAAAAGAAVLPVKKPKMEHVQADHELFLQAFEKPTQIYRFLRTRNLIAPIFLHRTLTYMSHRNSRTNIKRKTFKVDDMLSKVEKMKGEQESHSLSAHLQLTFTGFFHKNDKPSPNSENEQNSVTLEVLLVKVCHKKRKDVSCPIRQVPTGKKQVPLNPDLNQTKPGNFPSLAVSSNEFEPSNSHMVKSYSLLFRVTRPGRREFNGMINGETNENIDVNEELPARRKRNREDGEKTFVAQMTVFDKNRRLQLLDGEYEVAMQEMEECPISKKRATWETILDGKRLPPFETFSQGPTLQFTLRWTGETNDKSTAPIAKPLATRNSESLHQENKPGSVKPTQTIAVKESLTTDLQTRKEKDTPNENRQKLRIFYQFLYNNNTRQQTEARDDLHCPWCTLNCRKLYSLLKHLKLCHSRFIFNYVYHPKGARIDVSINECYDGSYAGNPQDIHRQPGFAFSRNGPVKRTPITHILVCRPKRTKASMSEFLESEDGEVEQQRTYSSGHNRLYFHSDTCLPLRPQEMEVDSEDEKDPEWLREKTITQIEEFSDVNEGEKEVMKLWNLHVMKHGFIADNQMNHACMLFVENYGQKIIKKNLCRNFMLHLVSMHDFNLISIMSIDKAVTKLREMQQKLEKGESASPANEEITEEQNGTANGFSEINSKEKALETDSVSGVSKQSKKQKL
EZH2/SUZ12/EED complex (Homo sapiens), sequence (Q15910 whole entry): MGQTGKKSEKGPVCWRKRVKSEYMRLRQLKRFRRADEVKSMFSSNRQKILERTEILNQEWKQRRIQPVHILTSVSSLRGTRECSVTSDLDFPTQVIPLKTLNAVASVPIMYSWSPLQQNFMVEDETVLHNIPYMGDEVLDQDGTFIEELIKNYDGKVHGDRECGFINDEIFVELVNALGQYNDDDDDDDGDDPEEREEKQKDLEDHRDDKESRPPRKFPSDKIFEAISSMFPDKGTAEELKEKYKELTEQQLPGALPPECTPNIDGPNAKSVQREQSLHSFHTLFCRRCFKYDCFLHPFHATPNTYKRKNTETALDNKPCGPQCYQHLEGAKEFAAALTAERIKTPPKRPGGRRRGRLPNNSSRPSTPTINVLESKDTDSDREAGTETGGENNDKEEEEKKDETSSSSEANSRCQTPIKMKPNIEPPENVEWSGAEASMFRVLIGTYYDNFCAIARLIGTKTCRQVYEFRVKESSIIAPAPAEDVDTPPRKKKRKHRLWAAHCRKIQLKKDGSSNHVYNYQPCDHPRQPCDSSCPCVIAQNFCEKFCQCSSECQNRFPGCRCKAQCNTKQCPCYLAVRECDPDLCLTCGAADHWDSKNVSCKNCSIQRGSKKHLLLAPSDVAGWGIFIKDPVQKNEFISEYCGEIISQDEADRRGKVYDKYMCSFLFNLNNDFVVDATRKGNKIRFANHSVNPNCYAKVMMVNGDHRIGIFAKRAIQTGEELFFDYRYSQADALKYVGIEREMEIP

EZH2/SUZ12/EED complex = EZH2/SUZ12/EED complex (Homo sapiens, UniProt O75530+Q15022+Q15910); assay: as §1
EZH2/SUZ12/EED complex, sequence (Q15910 whole entry): as above
EZH2/SUZ12/EED complex, sequence (O75530 whole entry): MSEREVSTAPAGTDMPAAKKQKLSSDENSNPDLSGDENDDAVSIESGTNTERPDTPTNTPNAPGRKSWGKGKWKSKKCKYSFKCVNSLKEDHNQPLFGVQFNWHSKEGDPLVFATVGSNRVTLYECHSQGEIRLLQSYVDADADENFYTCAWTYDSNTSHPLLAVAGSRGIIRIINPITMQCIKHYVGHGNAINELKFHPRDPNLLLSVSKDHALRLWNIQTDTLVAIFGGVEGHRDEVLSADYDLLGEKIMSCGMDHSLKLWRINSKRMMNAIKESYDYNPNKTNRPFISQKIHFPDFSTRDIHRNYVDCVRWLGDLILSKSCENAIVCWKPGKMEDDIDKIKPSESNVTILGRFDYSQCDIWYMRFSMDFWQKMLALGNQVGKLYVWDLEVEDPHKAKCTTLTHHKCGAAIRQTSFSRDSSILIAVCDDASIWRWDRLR
EZH2/SUZ12/EED complex, sequence (Q15022 whole entry): as the sequence (Q15022 whole entry partner) above

[2] = Cytotoxicity against human Pfeiffer cells expressing EZH2 […] mutant assessed as growth inhibition after 72 hrs by WST-1 assay; assay type: functional
In short: (§2)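 Growth inhibition of tumour lines read by WST-1 viability assay. GI50 taken as the half-maximal growth-inhibitory concentration.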

[3] = Cytotoxicity against human U2932 cells assessed as growth inhibition after 72 hrs by WST-1 assay; assay type: functional; conditions: U2932, 72 h; in short: as §2
Daudi = assay: Cytotoxicity against human Daudi cells assessed as growth inhibition after 72 hrs by WST-1 assay; assay type: functional; in short: as §2
PC-3 = assay: Cytotoxicity against human PC3 cells assessed as growth inhibition after 72 hrs by WST-1 assay; assay type: functional; conditions: PC-3, 72 h; in short: as §2
T98G = assay: Cytotoxicity against human T98G cells assessed as growth inhibition after 72 hrs by WST-1 assay; assay type: functional; in short: as §2
[4] = Cytotoxicity against human U87MG cells assessed as growth inhibition after 72 hrs by WST-1 assay; assay type: functional, U-87MG ATCC; conditions: U-87 MG; in short: as §2
A549 = assay: Cytotoxicity against human A549 cells assessed as growth inhibition after 72 hrs by WST-1 assay; assay type: functional; conditions: A549, 72 h; in short: as §2
[5] = Cell cycle arrest in human Pfeiffer cells assessed as accumulation at sub-G1 phase at 1 uM after 72 hrs (reference value: 9%); assay type: functional, cell-based
In short: (§3)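 Pfeiffer cells (DLBCL carrying EZH2 A677G) exposed 72 h to 1, 2.5 or 5 µM, with untreated control. DNA content histograms are gated as M1 sub-G1, M2 G1, M3 S and M4 G2/M. Values are the percentage of cells in each gate.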

[6] = Cell cycle arrest in human Pfeiffer cells assessed as accumulation at sub-G1 phase at 2.5 uM after 72 hrs (reference value: 9%); assay type: functional, cell-based; in short: as §3
[7] = Cell cycle arrest in human Pfeiffer cells assessed as accumulation at sub-G1 phase at 5 uM after 72 hrs (reference value: 9%); assay type: functional, cell-based; in short: as §3
[8] = Cell cycle arrest in human Pfeiffer cells assessed as accumulation at G1 phase at 1 uM after 72 hrs (reference value: 59%); assay type: functional, cell-based; in short: as §3
[9] = Cell cycle arrest in human Pfeiffer cells assessed as accumulation at G1 phase at 2.5 uM after 72 hrs (reference value: 59%); assay type: functional, cell-based; in short: as §3
[10] = Cell cycle arrest in human Pfeiffer cells assessed as accumulation at G1 phase at 5 uM after 72 hrs (reference value: 59%); assay type: functional, cell-based; in short: as §3
[11] = Cell cycle arrest in human Pfeiffer cells assessed as accumulation at S phase at 1 uM after 72 hrs (reference value: 21%); assay type: functional, cell-based; in short: as §3
[12] = Cell cycle arrest in human Pfeiffer cells assessed as accumulation at S phase at 2.5 uM after 72 hrs (reference value: 21%); assay type: functional, cell-based; in short: as §3
[13] = Cell cycle arrest in human Pfeiffer cells assessed as accumulation at S phase at 5 uM after 72 hrs (reference value: 21%); assay type: functional, cell-based; in short: as §3
[14] = Cell cycle arrest in human Pfeiffer cells assessed as accumulation at G2/M phase at 1 uM after 72 hrs (reference value: 10%); assay type: functional, cell-based; in short: as §3
[15] = Cell cycle arrest in human Pfeiffer cells assessed as accumulation at G2/M phase at 2.5 uM after 72 hrs (reference value: 10%); assay type: functional, cell-based; in short: as §3
[16] = Cell cycle arrest in human Pfeiffer cells assessed as accumulation at G2/M phase at 5 uM after 72 hrs (reference value: 10%); assay type: functional, cell-based; in short: as §3
Pfeiffer [17] = assay: Induction of apoptosis in human Pfeiffer cells assessed as DNA content at 1 to 5 uM after 72 hrs by DAPI staining-based analysis; assay type: functional, cell-based; in short: as §3
Pfeiffer [18] = assay: Induction of apoptosis in human Pfeiffer cells assessed as increase in cleaved caspase-3 level at 1 to 3 uM after 72 hrs by Western blotting analysis; assay type: functional, cell-based
In short: (§4)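 Pfeiffer cells treated 72 h. Lysates analysed by Western blot for apoptosis markers.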

Pfeiffer [19] = assay: Induction of apoptosis in human Pfeiffer cells assessed as increase in cleaved caspase-7 level at 1 to 3 uM after 72 hrs by Western blotting analysis; assay type: functional, cell-based; in short: as §4
Pfeiffer [20] = assay: Induction of apoptosis in human Pfeiffer cells assessed as increase in cleaved PARP level at 1 to 3 uM after 72 hrs by Western blotting analysis; assay type: functional, cell-based; in short: as §4
[21] = molecular target: EZH2/SUZ12/EED/RBBP7/RBBP4; assay: Competitive inhibition of EZH2 histone methyltransferase activity in EZH2/SUZ12/EED/RbAp46/48 (unknown origin) using histone H3 peptide/varying concentration of S-adenosylmethionine as substrate after 2 hrs by Lineweaver-Burk plot analysis; assay type: protein-complex assay, Homo sapiens
In short: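 PRC2 complex (EZH2, EED, SUZ12, RbAp46/48) as enzyme. Histone H3 peptide fixed at 150 nM, SAM varied. Inhibitor at 0, 0.625, 1.25 and 2.5 µM.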

[22] = Inhibition of EZH2 histone methyltransferase […] mutant in EZH2/SUZ12/EED/RbAp46/48 protein complex (unknown origin) using histone H3 peptide/S-adenosylmethionine as substrate after 2 hrs by Lineweaver-Burk plot analysis; parameters: species or system Homo sapiens
In short: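 EZH2 A677G mutant activity measured with inhibitor at 0, 0.625, 1.25 and 2.5 µM. Inhibition mode analysed by Lineweaver–Burk plot.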

[23] = molecular target: Histone-lysine N-methyltransferase EZH2 (Homo sapiens) (UniProt Q15910); conditions: 1 to 3 uM
Histone-lysine N-methyltransferase EZH2 (Homo sapiens), sequence (Q15910 whole entry, looked up): as the sequence (Q15910 whole entry) above

[24] = molecular target: Histone-lysine N-methyltransferase EZH2 (Homo sapiens) (UniProt Q15910); conditions: 3 uM
[25] = molecular target: Histone-lysine N-methyltransferase EZH2 (Homo sapiens) (UniProt Q15910); conditions: 3 uM; remark: listed apart in the source

inhibition [1]: Dose-dependent effect
pIC50 (EZH2/SUZ12/EED complex): 5.32
Compound: Cc1coc2c1C(=O)C(=O)c1c-2ccc2c1CCCC2(C)CO (configuration not stated) [TANSHINONE IIB]

inhibition [1]: Dose-dependent effect
pIC50 (EZH2/SUZ12/EED complex): 6.26
pKi [21]: 6.71
pKi [22]: 6.75
inhibition [23]: Active
inhibition [24]: 50%
inhibition [25]: 50%
Compound: Cc1coc2c1C(=O)C(=O)c1c-2ccc2c1CC[C@@H](O)[C@]2(C)O
GI50 [2]: 1.5 µM
GI50 [3]: 9.5 µM
GI50 (Daudi): 10.6 µM
GI50 (PC-3): 4 µM
GI50 (T98G): 6 µM
GI50 [4]: 5.7 µM
GI50 (A549): 4.2 µM
Activity [5]: 11%
Activity [6]: 13%
Activity [7]: 21%
Activity [8]: 58%
Activity [9]: 51%
Activity [10]: 41%
Activity [11]: 20%
Activity [12]: 24%
Activity [13]: 29%
Activity [14]: 11%
Activity [15]: 11%
Activity [16]: 7%
Activity (Pfeiffer [17]): Active
Activity (Pfeiffer [18]): Active
Activity (Pfeiffer [19]): Active
Activity (Pfeiffer [20]): Active

inhibition [1]: Dose-dependent effect
pIC50 (EZH2/SUZ12/EED complex): 6.28
Compound: Cc1coc2c1C(=O)C(=O)c1c-2ccc2c1CC[C@H](O)[C@]2(C)O

inhibition [1]: Dose-dependent effect
pIC50 (EZH2/SUZ12/EED complex): 5.02
Compound: COC(=O)[C@@]1(C)CCCc2c1ccc1c2C(=O)C(=O)c2c(C)coc2-1 [METHYL TANSHINONATE]

inhibition [1]: Dose-dependent effect
pIC50 (EZH2/SUZ12/EED complex): 4.55
Compound: Cc1coc2c1C(=O)C(=O)c1c-2ccc2c1CCCC2(C)C [TANSHINONE IIA]

inhibition [1]: Dose-dependent effect
pIC50 (EZH2/SUZ12/EED complex): 5.05
Compound: Cc1coc2c1C(=O)C(=O)c1c-2ccc2c(C)cccc12 [TANSHINONE I]

Compound: CC[C@H](C)n1cc(C)c2c(C(=O)NCc3c(C)cc(C)[nH]c3=O)cc(-c3ccc(N4CCNCC4)nc3)cc21 [GSK2816126]
GI50 [2]: 0.18 µM
GI50 [3]: 6.7 µM
GI50 (Daudi): 11.2 µM
GI50 (PC-3): 9.4 µM
GI50 (T98G): 12.6 µM
GI50 [4]: 28.5 µM
GI50 (A549): 18.7 µM
